Bioassay records from PubChem.
Shown are actives, neighbours in structure and some others; about 2.9% of the full set was active somewhere.
FID counter: counter-screen for HCV NS3 helicase inhibitors: DNA intercalator displacement; inhibition, % at 7.9 µM; hit rate 0.17% among 290,000; DNA fluorescent intercalator displacement, fluorescence; in the data active = inhibition above about 37%;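 note: higher means more ethidium bromide displaced from hairpin DNA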
SUMO HTRF inh: blocks human SUMOylation mediated by UBC9; P63279; HTRF SUMOylation assay, SAE1/SAE2 + UBC9, in vitro; inhibition, % at 35 µM; hit rate 0.36% among 290,000; in the data active = inhibition above about 50%, passing the limit was not always enough
Target sequence (P63279 whole entry, looked up): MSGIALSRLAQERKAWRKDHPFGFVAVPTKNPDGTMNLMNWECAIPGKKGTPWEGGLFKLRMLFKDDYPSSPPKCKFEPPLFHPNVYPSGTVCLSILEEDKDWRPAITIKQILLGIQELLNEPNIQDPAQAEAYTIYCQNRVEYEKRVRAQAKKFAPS
IMP-1 inh: inhibitors of Pseudomonas aeruginosa IMP-1 metallo-beta-lactamase; purified IMP-1, nitrocefin hydrolysis, epi-absorbance fluorescence; inhibition, % at 5.6 µM; AID 1556; hit rate 0.45% among 290,000;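 active = inhibition above the mean plus 3 SD of all compounds in the same screening run, cut at about 4.5% in these data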
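System: Purified recombinant IMP-1 metallo-beta-lactamase enzyme | Measured by: Fluorescence quenching readout, ex 480/em 530 nm | Replication: Singlicate | Incubation: 15 min preincubation plus 25 min reaction at 25 °C | Evaluation: Percent inhibition from optical density relative to buffer-blank wells | Benchmarks: DMSO with and without IMP-1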
NALP1 yeast inh: NALP1 inhibition | hit rate 0.61% among 280,000 | inhibition, % at 10 µM | S. cerevisiae NALP1/ASC/caspase-1 growth, X-gal OD620, 72 h; in the data active = inhibition mostly above about 24%, no sharp cut-off; inactive = mostly below about 32%
SUMO Mot1 rescue: blocks SUMOylation pathway, rescuing yeast Mot1-301 growth. S. cerevisiae Mot1-301 growth rescue, ATP luminescence, 38.5C; percent above DMSO median, 100 means doubled. growth rescue, % at 18.8 µM. AID 2716. hit rate 1% among 320,000;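 active = every valid replicate shows activation above 250% relative to neutral control wells; inactive = the rest, any valid replicate at or below 250%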
VIM-2 inhibitor: blocks Pseudomonas aeruginosa VIM-2 metallo-beta-lactamase; inhibition, % at 5.6 µM; hit rate 0.89% among 290,000; purified VIM-2, nitrocefin hydrolysis, epi-absorbance fluorescence; AID 1527;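 active = inhibition above the mean of all tested compounds plus 3 SD, cutoff set per screening run, cut at about 7.5% in these data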;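 note: red hydrolysis product quenches plate fluorescence so inhibitors raise well fluorescence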
Yeast Mot1 SUMO: SUMO pathway inhibitors in yeast Mot1-301 growth; shares compounds with SUMO Mot1 rescue; S. cerevisiae Mot1-301 galactose growth, ATP luminescence, 24 h; -100 = growth of slx-deleted rescue strain; growth activity, percent, % at 42 µM; 2,300 tested, under 10 active; AID 493004;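 active = Signal drops as the depositor expects, and the fitted half-maximal dose is no more than ten times the top valid tested dose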;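 note: more negative values mean stronger growth rescue toward the control strain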
Numbers stand for hits; . = inactive; / = no result given; + = active, no number.

SMILES	FID counter	SUMO HTRF inh	IMP-1 inh	NALP1 yeast inh	SUMO Mot1 rescue	VIM-2 inhibitor	Yeast Mot1 SUMO
O=C(CSc1nnc(CNC(=O)c2ccccc2)o1)NCc1ccco1	.	.	.	.	800	.	.
O=CNCCCc1nc2ccccc2n1CCc1ccccc1	.	.	.	.	+	.	.
COCCOCCOCCC(=O)NC1CC2CCC1(C)C2(C)C (centres undefined)	.	.	.	.	.	.	/
O=C(CSc1nnc(CNC(=O)c2ccco2)o1)Nc1nc2ccccc2s1	.	.	.	.	+	.	.
COc1ccc(OCC(=O)O/N=C(\N)Cc2ccc(Cl)cc2)cc1	.	.	.	.	+	.	.
CC1CCCCN1CCCNC(=O)CN1C(=O)c2cccnc2Oc2ccc(Cl)cc21 (centres undefined)	.	.	.	.	.	.	/
NNC(=O)c1oc2nc(-c3ccccc3)cc(-c3ccccc3)c2c1N	.	.	.	.	477	.	.
C[C@@]12C(=O)Nc3ccc(F)cc3C(=O)N1[C@H]1c3ccccc3OC[C@@H]1[C@@H]2c1ccccc1	/	/	/	/	+	/	.
CCCc1nc2c(nnn2Cc2ccccc2F)c(=O)[nH]1	.	.	.	.	386	.	.
CCOc1ccc(OCCOCCn2ccnc2)cc1	.	.	.	.	.	.	/
Cc1cc(=O)[nH]c(SCC(=O)NC2CCCc3ccccc32)n1 (centres undefined)	.	.	.	.	.	.	/
CCc1nc(Nc2cccc(O)c2)c2oc3ccccc3c2n1	.	.	.	.	.	.	/
COc1ccc2c(c1)OC[C@H]1[C@H]2N2C(=O)c3cc(Br)ccc3NC(=O)[C@@]2(C)[C@H]1c1ccccc1	/	/	/	/	468.3	/	.
Cc1ccc(-n2nnnc2C(Cl)(Cl)c2nnnn2-c2ccc(C)cc2)cc1	.	.	.	.	+	.	.
C=CC(=O)NC1CC2CCC1(C)C2(C)C (centres undefined)	.	.	.	.	459.3	.	.
O=C(CCC(=O)Nc1ccc(F)cc1)N/N=C/c1cccs1	.	.	.	.	545	.	.
Cn1nnnc1SCC(=O)C(C)(C)C	.	.	.	.	.	.	/
Cc1cc(NC(=O)CC2CCCC2)ccc1Br	.	.	.	.	386	.	.
C=C(C)C(=O)Nc1cccc(C2=NOC3(C2)C[C@H](C(N)=O)N(C(=O)c2ccccc2C(=O)c2ccccc2)C3)c1 (some centres undefined)	/	.	/	.	.	/	/
Nc1cccc2c1C(=O)N(c1ccccc1)C2=O	/	/	/	/	668	/	.
COc1ccc(C(=O)CC(=O)c2ccc(OC)cc2)cc1	.	.	.	.	.	.	/
COc1ccc(CCNc2nc(C)nc3c2oc2ccccc23)cc1OC	.	.	.	.	.	.	/
O=C(Nc1ccc(Cl)cc1)N1CCC(c2nc(-c3ccc(F)cc3)no2)CC1	.	.	.	.	+	.	.
Cc1ccc(C)c(OCCC(=O)OC(C)C(=O)Nc2c(C)n(C)n(-c3ccccc3)c2=O)c1 (centres undefined)	/	/	/	/	.	/	/
CCOc1nc(NCCO)nc(Nc2cc(Cl)ccc2OC)n1	.	.	.	.	.	.	/
SMILES	FID counter	SUMO HTRF inh	IMP-1 inh	NALP1 yeast inh	SUMO Mot1 rescue	VIM-2 inhibitor	Yeast Mot1 SUMO
CCS(=O)c1ccccc1C(=O)O (centres undefined)	.	.	.	.	392	.	.
CCNC(=O)C1CC(=O)N(c2ccc(OCC)cc2)C1 (centres undefined)	.	.	.	.	.	.	/
COc1ccc(C(=O)NCCSc2ccc(C)cc2)cc1	.	.	.	.	470	.	.
O=C(CN1CCN(C(=O)c2ccccc2)CC1)Nc1ccc(Cl)cc1F	.	.	.	.	.	.	/
O=[N+]([O-])c1ccc(/C=C2\CCC(C3=CCCC3)=C2N2CCOCC2)cc1	.	.	.	.	.	.	/
COc1cc2c(cc1OC)CN(S(=O)(=O)c1cccc(F)c1)CC2	.	.	.	.	+	.	.
CCOC(=O)c1n[nH]n2c1nc(=S)c1ccccc12	.	.	.	.	.	.	/
CCOC(=O)C1CCCN(C(=O)c2cc(-c3ccc(F)cc3)nc3ccccc23)C1 (centres undefined)	.	.	.	.	463	.	.
CN(C)CCCN(Cc1ccccc1)C(=S)Nc1ccc(F)c(Cl)c1	.	.	.	33.4	608.0	.	.
O=c1cc(CSc2ccccc2)nc(-c2ccncc2)[nH]1	.	.	.	.	.	.	/
CCc1c(C(=O)N2CCN(c3ccccc3F)CC2)[nH]c(C)c1C(C)=O	.	.	.	.	+	.	.
COc1ccc(CN2CCNC(=O)C2CC(=O)NCc2cn3ccc(C)cc3n2)c(OC)c1 (centres undefined)	.	.	.	.	838	.	.
CN(C)c1ccc(/C=N/N2CCN(Cc3ccccc3Cl)CC2)cc1	.	.	.	.	.	.	/
COc1ccc(C(=O)OCC(=O)c2ccccc2)cc1S(=O)(=O)N1CCOCC1	.	.	.	.	+	.	.
CNC(=O)c1cc(S(=O)(=O)Nc2ccc(C)cc2C)ccc1C	.	.	.	.	.	.	/
COc1cc(OC)c(NS(=O)(=O)c2cccc(C(=O)OCC(=O)NCC3CCCO3)c2)cc1Cl (centres undefined)	.	.	.	.	.	.	/
NS(=O)(=O)c1ccc(CCNC(=O)c2ccc([N+](=O)[O-])s2)cc1	.	.	.	.	389	.	.
COc1ccc(C(=O)CSc2nnc(CNC(=O)c3ccccc3)n2C)cc1	.	.	.	.	397	.	.
CCc1nnc(NC(=O)CSc2ccc(-c3ccc(-n4cccn4)cc3)nn2)s1	/	/	/	/	781	/	.
Cc1ccc(C(=O)NCC(=O)OCC(=O)NCCc2ccccc2)s1	.	.	.	.	.	.	/
CC(C)(C)NC(=O)C1Cc2ccccc2CN1S(=O)(=O)c1ccc(F)cc1 (centres undefined)	.	.	.	.	584	.	.
CCN(CC)C(=O)Cn1cc(S(=O)(=O)CC(=O)NCCc2ccc(OC)c(OC)c2)c2ccccc21	.	.	.	.	383.6	.	.
O=C(NCCc1ccccc1)C(=O)NCC1CCNCC1	.	.	.	.	.	.	/
O=C(Nc1cc(F)ccc1F)C1CCCO1 (centres undefined)	.	.	.	.	+	.	.
CC(C)CCN1CCN(C2CSCCSC2)CC1CCO (centres undefined)	.	.	.	.	.	.	/
CN(C)c1nc2c(c(=O)[nH]c(=O)n2C)n1CCOc1ccccc1	.	.	.	.	.	.	/
